# Data as given in ChEMBL document CHEMBL6103596, “Design, Synthesis, and Biological Evaluation of BODIPY-Caged Resiquimod as a Dual-Acting Phototherapeutic” (J Med Chem, 2025).
# Active and inactive are the calls of the source. No cut-off for these calls is given here.
# Legend:
# AD293 [1] = assay: Cytotoxicity against human AD293 cells assessed as cell viability at 0.1 to 10 uM incubated for 24 hrs by MTT assay; type: toxicity, cell-based; details: ad293, 24 h, dose 0.1-10 µM
# Method in brief: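 AD293 cells seeded at 4 × 10^4 cells/well in DMEM with 10% FBS. Next day, compound (100 nM, 1 μM, 10 μM) or vehicle added in serum-free DMEM for 24 h, no irradiation. MTT (5 mg/mL reagent) added for 3 h at 37 °C, formazan dissolved in DMSO, absorbance read at 590 nm. Triplicate wells, four independent experiments.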
# [2] = Photosensitizing ability of the compound assessed as singlet oxygen quantum yield under 600nm monochromatic light irradiation by DPBF based assay relative to control; type: functional
# Method in brief: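 Singlet oxygen generation followed by the decrease in DPBF absorbance under irradiation. DPBF (20–25 μm) used at 5–10-fold excess over compound (2.5–5 μm).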
# [3] = Photophysical property of the compound assessed as fluorescence quantum yield; type: physicochemical
# [4] = Thermal stability of compound in DMSO-d6 at 37.5 degree C measured after 2 days by 1H NMR spectroscopy analysis relative to control; type: physicochemical; details: 48 h; time 2 day
# Method in brief: (§1)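 Compound in DMSO-d6 followed by 1H NMR. Degradation taken from the intensity of three signals (one resiquimod, one BODIPY, and the linkage NH), each relative to the DMSO-d6 internal standard, and the three averaged.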
# [5] = Thermal stability of compound in DMSO-d6 at 37.5 degree C measured after 1 day by 1H NMR spectroscopy analysis relative to control; type: physicochemical; details: 24 h; method in brief: as §1
# [6] = Photorelease activity of the compound in aqueous solution at 30 uM measured upto 200 mins under 660nm 400mW LED light by UV-vis spectroscopy analysis; details: buffer, 3.333 h
# [7] = Photorelease activity of the compound in DMSO-d6 measured after 10 hrs under 660nm 400mW LED light by 1H NMR spectroscopy analysis relative to control; type: ADME
# [8] = Photorelease activity of the compound in aqueous solution at 30 uM measured upto 200 mins under dark condition by 1H NMR spectroscopy analysis; type: ADME; details: buffer, 3.333 h
# [9] = Thermal stability of compound in DMSO-d6 at 37.5 degree C measured before 24 hrs by 1H NMR spectroscopy analysis; type: physicochemical; method in brief: as §1
# [10] = Thermal stability of compound in DMSO-d6 at 37.5 degree C measured after 3 days by 1H NMR spectroscopy analysis relative to control; type: physicochemical; details: 72 h; time 3 day; method in brief: as §1
# AD293 [11] = assay: Effect on morphological changes in human AD293 cells at 10 uM; type: functional, cell-based
# Method in brief: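 AD293 cells treated with 10 μM compound, followed by LED irradiation or kept unirradiated, then morphology examined by microscopy.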
# AD293 [12] = assay: Effect on morphological changes in human AD293 cells stable expressing TLR7 at 10 uM pretreated with N-Acetylcysteine for 30 mins followed by compound addition and measured after 30 mins under LED light irradiation at 650 nm by microscopic analysis; type: functional, cell-based
# Method in brief: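 TLR7-stable AD293 cells seeded at 20,000/well. After 24 h, medium switched to Opti-MEM. 1 h later, 10 mM N-acetyl-cysteine added. 30 min after that, cells given 10 μM compound and exposed to 650 nm LED for 30 min, or shielded from light as control. Cells observed by microscope 24 h after drug treatment.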
# RAW264.7 [13] = assay: Effect on iNOS mRNA expression in mouse RAW264.7 cells at 100 nM preincubated with NAC followed by compound addition and measured after 30 mins under 650nm LED light irradiation by real-time PCR analysis; type: functional, cell-based
# Method in brief: (§2)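 RAW264.7 cells seeded at 0.3 million per 35 mm dish. Next day, pretreated with 10 mM N-acetyl-cysteine for 30 min, then given 100 nM compound and 650 nm LED light for 30 min. Total RNA taken 24 h later and reverse transcribed with random primers. SYBR real-time PCR run for 40 cycles (95/60/72 °C). Quantities calculated by the Ct method. Results given as fold change, means ± SD.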
# [14] = Induction of hydroxyl radical assessed as DMPO-OH radical adduct formation under light irradiation measured after 10 mins by ESR spectra analysis; type: functional
# Method in brief: (§3)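 ESR spectra recorded with DMPO as spin trap to detect superoxide and/or hydroxyl radical adducts, before and after 10 min irradiation of compound.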
# [15] = Drug uptake in human AD293 cells assessed as increase in red fluorescence at 10 uM measured after 40 mins by fluorescence imaging based analysis; type: ADME, cell-based; details: ad293, 40 min
# [16] = Induction of superoxide anion radical assessed as DMPO-O2 radical adduct formation under light irradiation measured after 10 mins by ESR spectra analysis; type: functional; method in brief: as §3
# [17] = Induction of superoxide anion radical assessed as DMPO-O2 radical adduct formation under dark condition measured after 10 mins by ESR spectra analysis; type: functional; method in brief: as §3
# [18] = Drug uptake in human A549 cells assessed as increase in intracellular fluorescence at 1 uM measured after 40 mins by confocal microscopic analysis; type: ADME, cell-based; details: a549, 40 min
# Method in brief: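 A549 cells treated with 1 μM compound. Intracellular fluorescence imaged by confocal microscopy (640 nm laser excitation, 650–750 nm band-pass) at 0 and 40 min after treatment.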
# RAW264.7 [19] = assay: Effect on TNF-alpha mRNA expression in mouse RAW264.7 cells at 100 nM preincubated with NAC followed by compound addition and measured after 30 mins under 650nm LED light irradiation by real-time PCR analysis; type: functional, cell-based; method in brief: as §2
# [20] = Induction of hydroxyl radical assessed as DMPO-OH radical adduct formation under dark condition measured after 10 mins by ESR spectra analysis; type: functional; method in brief: as §3
Activity [3],Activity [4],Activity [5],Activity [6],Activity [7],Activity [8],Activity [9],Activity [10],Drug uptake [15],Drug uptake [18],Compound,Activity (AD293 [1]),Activity [2],Activity (AD293 [11]),Activity (AD293 [12]),Activity (RAW264.7 [13]),Activity [14],Activity [16],Activity [17],Activity (RAW264.7 [19]),Activity [20]
0.554,,,,,,,,,,COCCOCCOCCOc1ccc(/C=C/C2=[N+]3C(=C(CO)c4c(C)cc(/C=C/c5ccc(OCCOCCOCCOC)cc5)n4[B-]3(F)F)C(C)=C2)cc1,Non-toxic,0.37%,,,,,,,,
0.482,11%,7%,Active,~ 90%,Not_active,Not_active,15%,,,CCOCc1nc2c(NC(=O)OCC3=C4C(C)=CC(/C=C/c5ccc(OCCOCCOCCOC)cc5)=[N+]4[B-](F)(F)n4c(/C=C/c5ccc(OCCOCCOCCOC)cc5)cc(C)c43)nc3ccccc3c2n1CC(C)(C)O,Non-toxic,0.33%,,,,,,,,
,,,,,,,,Active,Active,COCCOCCOCCOc1ccc(/C=C/C2=[N+]3C(=C(CO)c4c(C)cc(/C=C/c5ccc(OCCOCCOCCOC)cc5)n4[B-]3(C)C)C(C)=C2)cc1,Non-toxic,2.2%,inactive,Active; Showed Greater Effect Than Compound 3C,inactive,inactive,inactive,inactive,inactive,inactive
